From ChEMBL document CHEMBL3352378, “Novel carbazole inhibits phospho-STAT3 through induction of protein-tyrosine phosphatase PTPN6” (J Med Chem, 2014) come the findings set out here.

Data set [1] relates to Hs-578T. The experiment in a line: Cytotoxicity against human Hs578T cells after 72 hrs by MTT assay. Type of data set: functional, cell-based. The method, boiled down: (§1)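 Cells exposed to increasing concentrations for about 72 h, and viability read by MTT. EC50 fitted with CompuSyn. Two independent experiments, each in triplicate, mean ± SEM. Compound stocks 10 mM in DMSO.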
(Tetrazolium assays rely on reduction of a dye to a coloured formazan, in cell work by metabolically active cells.)

The test system of data set [2] is Hs-578T. Briefly: Induction of PTPN6 protein expression in human Hs578T cells transfected with control-siRNA after 24 hrs by Western blotting analysis. In kind it is functional, cell-based. The method, boiled down:
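HS578T cells transfected with 100 nM control or PTPN6 siRNA using Lipofectamine 2000 in serum-free medium. Medium with 20% FBS added after 4 h, and cells kept 3 days. Then treated with DMSO or compound for 24 h. PTPN6 and phospho-STAT3 immunoblotted and quantified by ImageJ densitometry.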
In general terms: A western blot detects proteins with antibodies after separation by electrophoresis.

Data set [3] has as its target Signal transducer and activator of transcription 3 (Homo sapiens) (UniProt P40763). Briefly: Inhibition of STAT3 in human SUM149PT cells assessed as reduction of survivin mRNA expression at 0.3 to 1 uM after 24 hrs by RT-PCR analysis. In kind it is cell-based. The method, boiled down:
(§2)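 HS578T and SUM149PT cells treated for 24 h with increasing concentrations. Transcripts measured by RT-PCR, normalized to GAPDH as loading control.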

Data set [4] in a line: Drug uptake in human MDA-MB-231 cell nucleus at 10 uM after 1 hr by two-photon confocal microscopy. Type of data set: ADME, cell-based. The settings on record: mda-mb-231, 1 h. In a few lines: (§3)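 MDA-MB-231 cells grown overnight on fibronectin/[…]-coated slides, then given 10 μM compound or DMSO for 1 h. Cells washed with PBS and fixed in 4% formaldehyde. Two-photon excitation at 725 nm, emission collected through a 500–550 nm filter.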

For data set [5], the system named is SUM149PT. Briefly: Antitumor activity against human SUM149 cells xenografted in athymic Balb/c nude mouse assessed as reduction in pSTAT3 level at 30 mg/kg, ip administered every other day for 5 days measured on day 5 by Western blotting analysis. Type of data set: functional, organism-based. Set-up: dose 30 mg/kg. The method, boiled down: (§4)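 SUM149 subcutaneous xenografts in nude mice (n = 5), dosed ip every other day in Cremophore/PEG400/PBS vehicle. Tumors taken on day 5 were immunoblotted for PTPN6, STAT3 and pSTAT3, with GAPDH as control. PTPN6 quantified by densitometry with a one-tailed t test.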
(Xenograft models place foreign cells or tissue in a host animal.)

The nature of data set [6]: Drug uptake in human MDA-MB-231 cell cytoplasm at 10 uM after 1 hr by two-photon confocal microscopy. Type of data set: ADME, cell-based. The settings on record: mda-mb-231, 1 h. The method, boiled down:
as §3

Data set [7] relates to A549. The experiment in a line: Antitumor activity against human A549 cells xenografted in athymic Balb/c nude mouse at 10 mg/kg, ip administered every other day for 27 days measured on day 5. In kind it is functional. Particulars: route intraperitoneal, read-out: TGI. The method, boiled down:
(§5)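 Male and female athymic nude mice (18–22 g) implanted subcutaneously in the right auxiliary region with 3×10^6 A549 cells. Mice were randomized into groups of five 3 days after implantation, and dosing started at about 50 mm³ tumor. Working solution 1 mg/mL in 10% Cremophore/3% PEG400/87% PBS; ip every other day, vehicle control. Caliper volume L×w×w/2, mean ± SEM, n = 5.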

The nature of data set [8]: Cytotoxicity against human PC3 cells after 72 hrs by MTT assay. In kind it is functional. The settings on record: PC-3, 72 h. The method, boiled down:
as §1

Data set [9] concerns MDA-MB-231. The experiment in a line: Cytotoxicity against human MDA-MB-231 cells after 72 hrs by MTT assay. In kind it is functional, cell-based. The method, boiled down: as §1
Data set [10] concerns the target Signal transducer and activator of transcription 3 (Homo sapiens) (UniProt P40763). Briefly: Inhibition of STAT3 in human Hs578T cells assessed as reduction of cyclin D1 mRNA expression at 0.3 to 1 uM after 24 hrs by RT-PCR analysis. Type of data set: cell-based. Particulars: Hs-578T. In a few lines: as §2
Data set [11] has as its system Mus musculus. The experiment in a line: Toxicity in athymic Balb/c nude mouse xenografted with human SUM149 cells assessed as lethargy at 10 to 30 mg/kg, ip administered every other day for 5 days. In kind it is organism-based. Details: dose 10-30 mg/kg, route intraperitoneal. Particulars: in vivo, 120 h. In a few lines:
(§6)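 SUM149 cells (3×10^6) implanted subcutaneously in the right auxiliary region of male and female athymic nude mice (18–22 g). Groups of five, randomized; dosed ip every other day at 10 or 30 mg/kg from 1 mg/mL Cremophore 10%/PEG400 3%/PBS vehicle, vehicle control. Tumor volume by caliper (L×w×w/2); body weight, appetite, activity and lethargy monitored.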

The nature of data set [12]: Antitumor activity against human SUM149 cells xenografted in athymic Balb/c nude mouse assessed as PTPN6 upregulation at 30 mg/kg, ip administered every other day for 5 days measured on day 5 by Western blotting analysis. In kind it is functional, organism-based. Details: dose 30 mg/kg. Particulars: SUM149PT. In a few lines: as §4
The target in data set [13] is Signal transducer and activator of transcription 3 (Homo sapiens) (UniProt P40763). The experiment in a line: Inhibition of STAT3 in human Hs578T cells assessed as reduction of survivin mRNA expression at 0.3 to 1 uM after 24 hrs by RT-PCR analysis. In kind it is cell-based. Particulars: Hs-578T. In a few lines:
as §2

The subject of data set [14] is Mus musculus. The experiment in a line: Toxicity in athymic Balb/c nude mouse xenografted with human SUM149 cells assessed as decreased activity at 10 to 30 mg/kg, ip administered every other day for 5 days. In kind it is organism-based. Set-up: dose 10-30 mg/kg, route intraperitoneal. Particulars: in vivo, 120 h. In a few lines:
as §6

Data set [15] addresses Signal transducer and activator of transcription 3 (Homo sapiens) (UniProt P40763). The experiment in a line: Inhibition of STAT3 in human SUM149PT cells assessed as reduction of STAT3 phosphorylation at Y705 after 24 hrs by Western blotting analysis. Type of data set: cell-based. The method, boiled down:
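HS578T and SUM149PT cells given increasing concentrations for 24 h. Lysates immunoblotted with the indicated antibodies, β-actin as loading control.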

The nature of data set [16]: Antitumor activity against human SUM149 cells xenografted in athymic Balb/c nude mouse at 10 to 30 mg/kg, ip administered every other day for 5 days measured on day 5. Type of data set: functional, SUM149PT. The settings on record: dose mg/kg 10-30; route intraperitoneal. The method, boiled down:
as §6

The test system of data set [17] is Mus musculus. Briefly: Toxicity in athymic Balb/c nude mouse xenografted with human SUM149 cells assessed as change in body weight at 10 to 30 mg/kg, ip administered every other day for 5 days. Type of data set: organism-based. Details: dose 10-30 mg/kg, route intraperitoneal. The settings on record: in vivo, 120 h. The method, boiled down:
as §6

Data set [18] deals with Mus musculus. Briefly: Toxicity in athymic Balb/c nude mouse xenografted with human SUM149 cells assessed as loss of appetite at 10 to 30 mg/kg, ip administered every other day for 5 days. Type of data set: organism-based. Set-up: dose 10-30 mg/kg, route intraperitoneal. Particulars: in vivo, 120 h. The method, boiled down: as §6
The subject of data set [19] is A549. The experiment in a line: Cytotoxicity against human A549 cells after 72 hrs by MTT assay. In kind it is functional. Particulars: A549, 72 h. The method, boiled down:
as §1

In data set [20] the test system is BT-549. The experiment in a line: Cytotoxicity against human BT549 cells after 72 hrs by MTT assay. Type of data set: functional, cell-based. The method, boiled down:
as §1

Data set [21] concerns HCC1937. Briefly: Cytotoxicity against human HCC1937 cells after 72 hrs by MTT assay. In kind it is functional, cell-based. In a few lines:
as §1

Data set [22] deals with A549. The experiment in a line: Antitumor activity against human A549 cells xenografted in athymic Balb/c nude mouse at 10 mg/kg, ip administered every other day for 27 days measured up to day 27. Type of data set: functional. Particulars: 648 h, route intraperitoneal, read-out: TGI. The method, boiled down:
as §5

Activity calls are given as the source filed them. The calls are words filed in the database; no cut-off is given here.

Sequence of Signal transducer and activator of transcription 3 (Homo sapiens) (P40763 whole entry): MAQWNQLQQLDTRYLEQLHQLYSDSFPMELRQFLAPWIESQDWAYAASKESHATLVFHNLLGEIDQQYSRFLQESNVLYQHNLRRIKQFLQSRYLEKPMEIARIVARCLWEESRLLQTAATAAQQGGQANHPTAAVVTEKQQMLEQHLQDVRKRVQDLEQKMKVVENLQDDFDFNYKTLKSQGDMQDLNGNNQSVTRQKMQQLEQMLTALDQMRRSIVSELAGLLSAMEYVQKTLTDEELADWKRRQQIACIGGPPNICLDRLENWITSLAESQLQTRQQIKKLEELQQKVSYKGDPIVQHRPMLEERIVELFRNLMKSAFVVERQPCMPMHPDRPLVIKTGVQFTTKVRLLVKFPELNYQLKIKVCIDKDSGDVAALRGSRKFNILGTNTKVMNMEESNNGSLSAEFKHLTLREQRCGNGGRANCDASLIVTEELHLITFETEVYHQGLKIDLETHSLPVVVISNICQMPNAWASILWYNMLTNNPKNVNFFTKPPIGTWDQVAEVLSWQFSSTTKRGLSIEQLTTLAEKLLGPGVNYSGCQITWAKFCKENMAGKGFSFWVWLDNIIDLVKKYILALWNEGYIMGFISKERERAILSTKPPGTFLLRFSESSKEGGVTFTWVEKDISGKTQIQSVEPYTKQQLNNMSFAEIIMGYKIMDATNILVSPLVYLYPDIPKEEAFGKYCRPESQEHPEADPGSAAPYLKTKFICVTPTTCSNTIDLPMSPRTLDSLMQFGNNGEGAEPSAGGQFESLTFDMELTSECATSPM

Broadly, the GI50 is the concentration that inhibits growth by half. Higher therefore signals lower sensitivity of the cells. The TGI is the reduction of tumour growth relative to the control group. A low value points to a weaker effect on the tumour. As for `Cc1c(OS(=O)(=O)c2cccc3c(N(C)C)cccc23)ccc2c1[nH]c1cc(O)ccc12`, the outcome in data set [1], in data set [2], in data set [5], in [9], in data set [12] and in data set [20] was Active. In addition, in [21], the result was Active. In addition, the inhibition result in data set [3], in data set [10] and in data set [13] was “Active” throughout. Besides, the Drug uptake entry in [4] is “Not Active”; in data set [6], “Active”. Further, the inhibition in vivo at 10 mg/kg was 68.7% in [7] and 54.9% in data set [22]. Moreover, the GI50 turned out to be 3 µM in [8] and 2.5 µM in data set [19]. In addition, the Activity entry in [11], in [14], in data set [17] and in data set [18] was “Non-toxic” each time. The inhibition result in data set [15] was “Dose-dependent effect”. This compound also returned a TGI in [16] of 57%.
